Laboratory results as given in ChEMBL document CHEMBL3351470, “Synthesis and Structure-Activity Relationships of α-Amino-γ-lactone Ketolides: A Novel Class of Macrolide Antibiotics” (2014).
In brackets after ≈: the same amount, converted by molar mass.

Assays:
Format in all cases: functional
Streptococcus pyogenes [1] = assay: Antibacterial activity against macrolide lincosamide- streptogramin B inducibly-resistant Streptococcus pyogenes by agar microdilution method
Summary of the method: (§1)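 Agar microdilution MIC following NCCLS standards; strains taken from the Pliva Research Institute culture collection. Panel grouped by phenotype: erythromycin-susceptible, inducibly MLS-resistant (iMLS), constitutively MLSB-resistant and efflux-resistant (M). Azithromycin, telithromycin and cethromycin tested alongside as references. MIC reported in μg/mL.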

Streptococcus pneumoniae [2] = assay: Antibacterial activity against erythromycin-susceptible Streptococcus pneumoniae by agar microdilution method
Summary of the method: (§2)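 Strains from an in-house culture collection (Pliva Research Institute). MIC determined by agar microdilution following NCCLS standards and reported in μg/mL. Erythromycin-susceptible strains are listed as Ery-S; the panel also includes inducibly resistant (iMLS), constitutively resistant (MLSB) and efflux-resistant (M) strains.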

Staphylococcus aureus [3] = assay: Antibacterial activity against macrolide lincosamide- streptogramin B inducibly-resistant Staphylococcus aureus by agar microdilution method; summary of the method: as §1
Staphylococcus aureus [4] = assay: Antibacterial activity against erythromycin-susceptible Staphylococcus aureus by agar microdilution method; summary of the method: as §2
Haemophilus influenzae = assay: Antibacterial activity against Haemophilus influenzae by agar microdilution method; summary of the method: as §2
Staphylococcus aureus [5] = assay: Antibacterial activity against macrolide lincosamide- streptogramin B-resistant Staphylococcus aureus by agar microdilution method; summary of the method: as §1
Streptococcus pyogenes [6] = assay: Antibacterial activity against erythromycin-susceptible Streptococcus pyogenes by agar microdilution method; summary of the method: as §2
Streptococcus pneumoniae [7] = assay: Antibacterial activity against macrolide lincosamide- streptogramin B inducibly-resistant Streptococcus pneumoniae by agar microdilution method; summary of the method: as §1
Streptococcus pyogenes [8] = assay: Antibacterial activity against efflux-resistant Streptococcus pyogenes by agar microdilution method; summary of the method: as §1
Streptococcus pneumoniae [9] = assay: Antibacterial activity against efflux-resistant Streptococcus pneumoniae by agar microdilution method; summary of the method: as §1

Compound | MIC (Streptococcus pyogenes [1]) [µg/mL] | MIC (Streptococcus pneumoniae [2]) [µg/mL] | MIC (Staphylococcus aureus [3]) [µg/mL] | MIC (Staphylococcus aureus [4]) [µg/mL] | MIC (Haemophilus influenzae) [µg/mL] | MIC (Staphylococcus aureus [5]) [µg/mL] | MIC (Streptococcus pyogenes [6]) [µg/mL] | MIC (Streptococcus pneumoniae [7]) [µg/mL] | MIC (Streptococcus pyogenes [8]) [µg/mL] | MIC (Streptococcus pneumoniae [9]) [µg/mL]
CC[C@H]1OC(=O)[C@H](C)C(=O)[C@H](C)[C@@H](O[C@@H]2O[C@H](C)C[C@H](N(C)C)[C@H]2O)[C@](C)(OC)C[C@@H](C)C(=O)[C@H](C)[C@H]2C(NC(=O)/C=C/CCc3cnc4ccccc4c3)C(=O)O[C@@]21C (some centres undefined) | 8 (≈ 9.57 µM) | ≤ 0.125 | 2 (≈ 2.39 µM) | 2 (≈ 2.39 µM) | 8 (≈ 9.57 µM) | > 64 | ≤ 0.125 | 8 (≈ 9.57 µM) | 4 (≈ 4.78 µM) | 1 (≈ 1.2 µM)
CC[C@H]1OC(=O)[C@H](C)C(=O)[C@H](C)[C@@H](O[C@@H]2O[C@H](C)C[C@H](N(C)C)[C@H]2O)[C@](C)(OC)C[C@@H](C)C(=O)[C@H](C)[C@H]2C(NC(=O)/C=C/CCc3cnc4c(OC)cccc4c3)C(=O)O[C@@]21C (some centres undefined) | 0.5 (≈ 0.577 µM) | ≤ 0.125 | 1 (≈ 1.15 µM) | 1 (≈ 1.15 µM) | 1 (≈ 1.15 µM) | > 64 | ≤ 0.125 | 2 (≈ 2.31 µM) | 2 (≈ 2.31 µM) | 2 (≈ 2.31 µM)
CC[C@H]1OC(=O)[C@H](C)C(=O)[C@H](C)[C@@H](O[C@@H]2O[C@H](C)C[C@H](N(C)C)[C@H]2O)[C@](C)(OC)C[C@@H](C)C(=O)[C@H](C)[C@H]2C(NC(=O)/C=C/CCc3cnc4ccc(OC)cc4c3)C(=O)O[C@@]21C (some centres undefined) | 0.25 (≈ 0.289 µM) | ≤ 0.125 | 2 (≈ 2.31 µM) | 2 (≈ 2.31 µM) | 1 (≈ 1.15 µM) | > 64 | ≤ 0.125 | 8 (≈ 9.24 µM) | 4 (≈ 4.62 µM) | 4 (≈ 4.62 µM)
CC[C@H]1OC(=O)[C@H](C)C(=O)[C@H](C)[C@@H](O[C@@H]2O[C@H](C)C[C@H](N(C)C)[C@H]2O)[C@](C)(OC)C[C@@H](C)C(=O)[C@H](C)[C@H]2C(NC(=O)CCCCc3cnc4ccccc4c3)C(=O)O[C@@]21C (some centres undefined) | 8 (≈ 9.55 µM) | ≤ 0.125 | 2 (≈ 2.39 µM) | 1 (≈ 1.19 µM) | 16 (≈ 19.1 µM) | > 64 | ≤ 0.125 | 8 (≈ 9.55 µM) | 16 (≈ 19.1 µM) | 4 (≈ 4.77 µM)
CC[C@H]1OC(=O)[C@H](C)C(=O)[C@H](C)[C@@H](O[C@@H]2O[C@H](C)C[C@H](N(C)C)[C@H]2O)[C@](C)(OC)C[C@@H](C)C(=O)[C@H](C)[C@H]2C(NC(=O)CCCCc3cnc4c(OC)cccc4c3)C(=O)O[C@@]21C (some centres undefined) | 4 (≈ 4.61 µM) | ≤ 0.125 | 1 (≈ 1.15 µM) | 1 (≈ 1.15 µM) | 16 (≈ 18.4 µM) | > 64 | ≤ 0.125 | 2 (≈ 2.3 µM) | 4 (≈ 4.61 µM) | 4 (≈ 4.61 µM)
CC[C@H]1OC(=O)[C@H](C)C(=O)[C@H](C)[C@@H](O[C@@H]2O[C@H](C)C[C@H](N(C)C)[C@H]2O)[C@](C)(OC)C[C@@H](C)C(=O)[C@H](C)[C@H]2C(NC(=O)CCCCc3cnc4ccc(OC)cc4c3)C(=O)O[C@@]21C (some centres undefined) | 2 (≈ 2.3 µM) | ≤ 0.125 | 2 (≈ 2.3 µM) | 1 (≈ 1.15 µM) | 8 (≈ 9.22 µM) | > 64 | ≤ 0.125 | 4 (≈ 4.61 µM) | 4 (≈ 4.61 µM) | 4 (≈ 4.61 µM)
CC[C@H]1OC(=O)[C@H](C)C(=O)[C@H](C)[C@@H](O[C@@H]2O[C@H](C)C[C@H](N(C)C)[C@H]2O)[C@](C)(OC)C[C@@H](C)C(=O)[C@H](C)[C@H]2C(NC(=O)CSc3cnc4ccccc4n3)C(=O)O[C@@]21C (some centres undefined) | 0.25 (≈ 0.302 µM) | ≤ 0.06 | 0.25 (≈ 0.302 µM) | ≤ 0.125 | 0.5 (≈ 0.603 µM) | > 64 | ≤ 0.06 | ≤ 0.125 | 0.25 (≈ 0.302 µM) | 0.25 (≈ 0.302 µM)
CC[C@H]1OC(=O)[C@H](C)C(=O)[C@H](C)[C@@H](O[C@@H]2O[C@H](C)C[C@H](N(C)C)[C@H]2O)[C@](C)(OC)C[C@@H](C)C(=O)[C@H](C)[C@H]2C(NC(=O)CNC(=O)CSc3cnc4ccccc4n3)C(=O)O[C@@]21C (some centres undefined) | 1 (≈ 1.13 µM) | 0.25 (≈ 0.282 µM) | 0.25 (≈ 0.282 µM) | ≤ 0.125 | 2 (≈ 2.26 µM) | > 64 | 0.25 (≈ 0.282 µM) | 0.5 (≈ 0.564 µM) | 0.5 (≈ 0.564 µM) | 0.5 (≈ 0.564 µM)
CC[C@H]1OC(=O)[C@H](C)C(=O)[C@H](C)[C@@H](O[C@@H]2O[C@H](C)C[C@H](N(C)C)[C@H]2O)[C@](C)(OCC=Cc2cnc3ccccc3c2)C[C@@H](C)C(=O)[C@H](C)[C@H]2NC(=O)O[C@@]21C [CETHROMYCIN] | 1 (≈ 1.31 µM) | ≤ 0.06 | 0.25 (≈ 0.326 µM) | ≤ 0.125 | 2 (≈ 2.61 µM) | > 64 | ≤ 0.06 | ≤ 0.125 | ≤ 0.125 | 
